Test results published in ChEMBL document CHEMBL4004855, “Synthesis of hetero annulated isoxazolo-, pyrido- and pyrimido carbazoles: Screened for in vitro antitumor activity and structure activity relationships, a novel 2-amino-4-(3'-bromo-4'-methoxyphenyl)-8-chloro-11H-pyrimido[4,5-a]carbazole as an antitumor agent” (Eur J Med Chem, 2017).
pIC50: −log10 of the molar value. The source made the active and inactive calls. The rule behind the calls is not given here.

Key:
Assay type in all cases: functional, cell-based
MCF7 [1] = experiment: Cytotoxicity against human MCF7 cells assessed as reduction in cell viability after 48 hrs by MTT assay; settings: for pIC50: MCF7, 48 h
Procedure, shortened: (§1)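 Cells kept in DMEM with 10% FBS, glutamine, HEPES and antibiotics at 37°C, 5% CO2. Seeded at 1×10⁴ cells/well and grown 48 h to 75% confluence, then exposed to serially diluted compounds for 48 h. MTT added for 4 h at 37 °C, formazan dissolved in DMSO, OD read at 620 nm. Viability is given as % of control OD, and IC50 is read from the viability-versus-concentration plot. Three independent experiments in triplicate.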

A549 [2] = experiment: Cytotoxicity against human A549 cells assessed as reduction in cell viability after 48 hrs by MTT assay; settings: for pIC50: A549, 48 h; procedure, shortened: as §1
MCF7 [3] = experiment: Induction of morphological changes in human MCF7 cells assessed as cell shrinkage after 24 hrs by phase contrast microscopy
MCF7 [4] = experiment: Induction of morphological changes in human MCF7 cells assessed as membrane blebbing after 24 hrs by phase contrast microscopy
MCF7 [5] = experiment: Induction of morphological changes in human MCF7 cells assessed as formation of floating cells after 24 hrs by phase contrast microscopy
MCF7 [6] = experiment: Induction of apoptosis in human MCF7 cells assessed as chromatin condensation after 24 hrs by AO/EB-dual staining based fluorescent microscopic analysis
Procedure, shortened: (§2)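 Treated cells were collected, washed in PBS (pH 7.2), and stained with an AO/EtBr mixture (1:1; […] each in water) for 2 min. They were then washed twice with PBS and viewed by fluorescence microscopy at 400× with a 480 nm excitation filter. Green marks intact membranes; orange/red marks damaged membranes and condensed nuclei. Untreated cells served as control.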

MCF7 [7] = experiment: Induction of apoptosis in human MCF7 cells assessed as nuclear fragmentation after 24 hrs by DAPI-staining based fluorescence microscopic analysis
Procedure, shortened: (§3)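 Cells were grown on glass coverslips, treated for 24 h, fixed, and permeabilised with 0.2% Triton X-100 for 10 min at room temperature. They were then stained with DAPI for 3 min and examined by fluorescence microscopy for condensed chromatin and nuclear fragmentation. Untreated cells served as control.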

A549 [8] = experiment: Induction of apoptosis in human A549 cells assessed as nuclear fragmentation after 24 hrs by DAPI-staining based fluorescence microscopic analysis; procedure, shortened: as §3
A549 [9] = experiment: Induction of morphological changes in human A549 cells assessed as cell shrinkage after 24 hrs by phase contrast microscopy
A549 [10] = experiment: Induction of morphological changes in human A549 cells assessed as membrane blebbing after 24 hrs by phase contrast microscopy
A549 [11] = experiment: Induction of morphological changes in human A549 cells assessed as formation of floating cells after 24 hrs by phase contrast microscopy
A549 [12] = experiment: Induction of apoptosis in human A549 cells assessed as chromatin condensation after 24 hrs by AO/EB-dual staining based fluorescent microscopic analysis; procedure, shortened: as §2

Structure (SMILES)	Activity (MCF7 [1])	pIC50 (MCF7 [1])	Activity (A549 [2])	pIC50 (A549 [2])	Activity (MCF7 [3])	Activity (MCF7 [4])	Activity (MCF7 [5])	Activity (MCF7 [6])	Activity (MCF7 [7])	Activity (A549 [8])	Activity (A549 [9])	Activity (A549 [10])	Activity (A549 [11])	Activity (A549 [12])
COc1ccc(-c2nc(N)nc3c2ccc2c4cc(C)ccc4[nH]c23)cc1Br	Dose-dependent effect	4.66	Dose-dependent effect	4.62	Dose-dependent effect	Dose-dependent effect	Dose-dependent effect	inactive	Active	Active	Dose-dependent effect	Dose-dependent effect	Dose-dependent effect	–
COc1ccc(-c2nc(N)nc3c2ccc2c4cccc(C)c4[nH]c23)cc1Br	Dose-dependent effect	4.55	Dose-dependent effect	4.51	–	–	–	–	–	–	–	–	–	–
COc1ccc(-c2onc3c2CCc2c-3[nH]c3ccc(C)cc23)cc1Br	Dose-dependent effect	4.68	Dose-dependent effect	4.55	Dose-dependent effect	Dose-dependent effect	Dose-dependent effect	inactive	Active	Active	Dose-dependent effect	Dose-dependent effect	Dose-dependent effect	Active
CCOc1nc2c(c(-c3ccc(OC)c(Br)c3)c1C#N)CCc1c-2[nH]c2c(C)cccc12	Dose-dependent effect	4.44	Dose-dependent effect	4.41	–	–	–	–	–	–	–	–	–	–
COc1ccc(-c2nc(N)nc3c2ccc2c4cc(Cl)ccc4[nH]c23)cc1Br	Dose-dependent effect	4.70	Dose-dependent effect	4.60	Dose-dependent effect	Dose-dependent effect	Dose-dependent effect	Active	–	inactive	Dose-dependent effect	Dose-dependent effect	Dose-dependent effect	Active
CCOc1nc2c(c(-c3ccc(OC)c(Br)c3)c1C#N)CCc1c-2[nH]c2ccc(C)cc12	Dose-dependent effect	4.60	Dose-dependent effect	4.54	Dose-dependent effect	Dose-dependent effect	Dose-dependent effect	inactive	Active	–	Dose-dependent effect	Dose-dependent effect	Dose-dependent effect	Active
COc1ccc(-c2onc3c2CCc2c-3[nH]c3c(C)cccc23)cc1Br	Dose-dependent effect	4.49	Dose-dependent effect	4.46	–	–	–	–	–	–	–	–	–	–
COc1ccc(-c2nc(N)nc3c2ccc2c4ccccc4[nH]c23)cc1Br	Dose-dependent effect	4.59	Dose-dependent effect	4.54	–	–	–	–	–	–	–	–	–	–
COc1ccc(-c2onc3c2CCc2c-3[nH]c3ccccc23)cc1Br	Dose-dependent effect	4.51	Dose-dependent effect	4.48	–	–	–	–	–	–	–	–	–	–
CCOc1nc2c(c(-c3ccc(OC)c(Br)c3)c1C#N)CCc1c-2[nH]c2ccc(Cl)cc12	Dose-dependent effect	4.60	Dose-dependent effect	4.49	Dose-dependent effect	Dose-dependent effect	Dose-dependent effect	Active	–	inactive	Dose-dependent effect	Dose-dependent effect	Dose-dependent effect	–
CCOc1nc2c(c(-c3ccc(OC)c(Br)c3)c1C#N)CCc1c-2[nH]c2ccccc12	Dose-dependent effect	4.46	Dose-dependent effect	4.43	–	–	–	–	–	–	–	–	–	–
